SUMO1 PPI mod – modulators of human SUMO1-mediated protein-protein interactions. P63165. SUMO1 binding to a labelled peptide, TR-FRET, 1 h. inhibition, % at 20 µM. hit rate 0.33% among 360,000; in the data active = inhibition above about 37%
Target sequence (P63165 whole entry, looked up): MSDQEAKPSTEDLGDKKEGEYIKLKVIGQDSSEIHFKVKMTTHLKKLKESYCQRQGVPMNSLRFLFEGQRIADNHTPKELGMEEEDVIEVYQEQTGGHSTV
Scp1 inh – inhibitors of human Scp-1 phosphatase; Recombinant Scp1, phosphopeptide, malachite green phosphate absorbance; inhibition, % at 20 µM; Q9GZU7; hit rate 0.88% among 340,000;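 active = inhibition above about 50% at 20 µM, limit read from the data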
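Test system: SCP-1 catalytic domain; Buffer or medium: Acidic Tris acetate buffer with magnesium and detergent; Also added: Phosphorylated 17-residue peptide substrate; Compound: single 20 µM dose, 1% DMSO; Schedule: enzyme reaction 45 min at room temperature, colour 5 min, stabilisation 30 min; Signal: Phosphate-binding colour reagent, absorbance read at 630 nm.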
LMPTP block – LMPTP (human) inhibition; P24666; recombinant LMPTP-A, OMFP fluorogenic substrate, fluorescence intensity; inhibition, % at 20 µM; hit rate 0.22% among 360,000;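 active = compounds that cut the enzyme signal by at least half of the control window in the single-dose screen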
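test system = LMPTP-A | amount = 0.625 nM LMPTP-A final | reagent = fluorogenic phosphatase substrate OMFP at 400 µM final | incubation = 50 min at room temperature | benchmarks = no-enzyme low control, uninhibited high control | medium = Bis-Tris pH 6.0, DTT, detergent | signal = fluorescence intensity of OMFP turnover product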
STEP inh – STEP (human) phosphatase inhibition. P54829. recombinant STEP, OMFP fluorogenic substrate, fluorescence. inhibition, % at 20 µM. hit rate 0.25% among 360,000;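 active = inhibition at 20 µM, scaled per plate between control wells, above about 37%, limit read from the data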
Target sequence (P54829 whole entry, looked up): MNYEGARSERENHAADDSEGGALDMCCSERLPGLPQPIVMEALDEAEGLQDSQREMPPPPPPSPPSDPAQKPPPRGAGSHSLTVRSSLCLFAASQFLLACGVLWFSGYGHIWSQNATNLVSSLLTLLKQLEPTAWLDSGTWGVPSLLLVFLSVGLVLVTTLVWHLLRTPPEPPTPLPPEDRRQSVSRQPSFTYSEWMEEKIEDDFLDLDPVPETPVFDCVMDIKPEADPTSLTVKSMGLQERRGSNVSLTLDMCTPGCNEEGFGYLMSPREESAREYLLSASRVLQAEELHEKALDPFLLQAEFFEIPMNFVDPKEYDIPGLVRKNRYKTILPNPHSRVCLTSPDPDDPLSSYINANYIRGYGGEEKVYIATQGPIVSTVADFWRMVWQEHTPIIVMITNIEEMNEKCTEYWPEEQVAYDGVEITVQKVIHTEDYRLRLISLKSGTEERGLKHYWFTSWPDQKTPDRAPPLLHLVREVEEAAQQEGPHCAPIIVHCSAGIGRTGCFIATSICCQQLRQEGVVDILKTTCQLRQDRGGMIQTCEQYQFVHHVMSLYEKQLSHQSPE
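Material: STEP (striatal-enriched tyrosine phosphatase) enzyme, cell-free | Medium: 50 mM Bis-Tris pH 6.0 with 2.5 mM DTT and 0.005% Tween 20 | Read-out: Percent inhibition scaled to no-enzyme and uninhibited-enzyme controls, plate-pattern corrected | Signal: Fluorescence read at 480 nm ex / 540 nm em | Times: 20 min reaction, room temperature, in the dark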
DNMT1 block – inhibitors of human DNMT1; hit rate 0.83% among 360,000; AID 588458; DNMT1 molecular beacon, Hinp1I cleavage, fluorescence; inhibition (reported as % activation of signal), % at 10 µM; P26358; in the data active = inhibition above about 50%
CSN deneddyl inh – blocks human CSN-mediated cullin deneddylation | Q92905 | Purified CSN, SCF-Nedd8-OG deneddylation, fluorescence polarization | inhibition, % at 12.5 µM | hit rate 0.38% among 360,000;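 active = pattern-corrected inhibition above about 35%, with an unprinted fluorescence ratio check between 0.5 and 1.5, limit read from the data, passing the limit was not always enough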
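Detection – fluorescence polarization · System – HEK293T-derived human Csn5 enzyme · Controls – substrate-only high control, full reaction low control · Timing – 90 min, room temperature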
Scp-1 conf – Scp-1 (human) inhibition, single-dose confirmed; shares compounds with Scp1 inh; recombinant SCP-1 catalytic domain, phosphate release, malachite green absorbance; inhibition, % at 20 µM; hit rate 61% among 2,500; AID 540281
Scp-1 MG ctr – counter-screen for Scp-1 inhibitors: colorimetric interference | apparent inhibition (interference), % at 20 µM | AID 540313 | 2,500 tested, under 10 active | shares compounds with Scp1 inh | Colorimetric interference counterscreen, malachite green absorbance 630 nm;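 note: compounds added after enzyme reaction finished so only phosphate colour detection is probed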
Scp-1 Tm shift – binds human Scp-1, shifting its melting temperature | Recombinant SCP1, Sypro Orange thermal shift Tm | hit rate 25% among 1,500 | shares compounds with Scp1 inh | thermal shift relative to vanadate control, % at 40 µM;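 active = substances whose mean melting-temperature shift, as a percentage of the reference inhibitor's shift, reaches about 5.3%, limit read from the data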
Large screens that a line does not name were inactive (follow-up assays come after a bar, where shown). The list is not random: actives were taken first. Their share in the collection is about 2%.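 Rule for the calls, unless noted: active = inhibition of at least 30% at 20 µM; inactive = the rest.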

CC1CCCC(C)N1c1nnc(NC(=O)Cn2c(=O)oc3ccccc32)s1 (stereo not drawn)	Scp1 inh 95 | Scp-1 conf inactive | Scp-1 MG ctr inactive
Cc1ccc(NC(=O)CN2C(=O)CSc3ccc(S(=O)(=O)N4CCCCC4)cc32)cc1	Scp1 inh 56.0 | Scp-1 conf 56.5 | Scp-1 MG ctr inactive | Scp-1 Tm shift 46.9
O=C(CCCCCCCC(=O)NNC(=O)Nc1ccccc1)NNC(=O)Nc1ccccc1	Scp1 inh 73 | Scp-1 conf 65 | Scp-1 MG ctr inactive | Scp-1 Tm shift inactive
Cc1nn(Cc2ccccc2Cl)c(C)c1NC(=O)c1noc(C(C)C)c1[N+](=O)[O-]	Scp1 inh 63.0 | Scp-1 conf inactive | Scp-1 MG ctr inactive
O=C(N/N=C/C=C\c1ccco1)c1ccccn1	Scp1 inh 51.5 | Scp-1 conf 39.4 | Scp-1 MG ctr inactive | Scp-1 Tm shift inactive
O=C1OC(c2ccc3c(c2)OCO3)=N/C1=C\c1ccc(C(=O)O)cc1	Scp1 inh 88 | Scp-1 conf 69 | Scp-1 MG ctr inactive | Scp-1 Tm shift 6.3
O=C(NCC1CCCO1)c1ccc2[nH]c3c(c2c1)CCCC3 (stereo not drawn)	none
COC(=O)c1c(NC(=O)CSc2ncn[nH]2)sc(C)c1C	none (no result: Scp1 inh)
C[C@@H]1CN([C@H](C)CO)C(=O)CCCn2cc(nn2)CO[C@H]1CN(C)S(=O)(=O)c1ccc(C#N)cc1	none (no result: Scp1 inh)
COC(=O)C1CCN(C(=O)COC(=O)CNS(=O)(=O)c2ccc(SC)c([N+](=O)[O-])c2)CC1	Scp1 inh 74 | Scp-1 conf 43 | Scp-1 MG ctr inactive | Scp-1 Tm shift inactive
O=C(c1cccnc1)N1CCC(Oc2ccc(C(=O)N3CCCCO3)cc2)CC1	Scp1 inh 69 | Scp-1 conf inactive | Scp-1 MG ctr inactive
Cc1ccsc1/C=C1/C(=O)NN(c2ccccc2)C1=O	none
O=C(N/N=C\c1cc(Br)c(Br)o1)c1cncc(Br)c1	none
CC(=O)Nc1ccc(OC(F)(F)C(F)F)c(NC(C)=O)c1	none
NC(=O)C1CCN(C(=O)CCc2nc3sc4c(c3c(=O)[nH]2)CCCC4)CC1	Scp1 inh 58 | Scp-1 conf 62 | Scp-1 MG ctr inactive | Scp-1 Tm shift inactive
COc1ccc(CCn2c(C(C)C)nc3c(c(=O)c4ccccc4n3C)c2=O)cc1	Scp1 inh 59 | Scp-1 conf inactive | Scp-1 MG ctr inactive
Nc1ccc(S(=O)(=O)NCC(=O)OC2CCOC2=O)cc1[N+](=O)[O-] (stereo not drawn)	Scp1 inh 54.6 | Scp-1 conf inactive | Scp-1 MG ctr inactive
COc1ccc(C(C)(C)C)cc1NC(=O)CCCN1C(=O)CN(C)C1=O	none
CC(=O)c1ccc(NC(=O)c2noc3c2CCC3)cc1	Scp1 inh 62 | Scp-1 conf 54 | Scp-1 MG ctr inactive | Scp-1 Tm shift inactive
O=C(c1cnn(C(=O)COc2ccc(Cl)cc2)c1)c1ccccc1O	none
Cc1ccsc1C1NC(=O)c2ccccc2N1 (stereo not drawn)	none
CC1CCc2sc(C(=O)N/N=C/c3ccc([N+](=O)[O-])cc3)cc2C1 (stereo not drawn)	Scp1 inh 72.1 | Scp-1 conf 68.9 | Scp-1 MG ctr inactive | Scp-1 Tm shift inactive
COc1cc(NC(=O)c2cccs2)c(C(=O)OCC(=O)NCc2ccco2)cc1OC	none
Cc1ccc(-n2[nH]c(C)c(/C=N/Nc3ccc([N+](=O)[O-])cc3[N+](=O)[O-])c2=O)cc1C	Scp1 inh 95.5, STEP inh 70.3 | Scp-1 conf 67.5 | Scp-1 MG ctr inactive | Scp-1 Tm shift 10.7
CC(C(=O)N1CCCCC1)N1CCN(S(=O)(=O)c2ccc(Cl)cc2)CC1 (stereo not drawn)	Scp1 inh 97 | Scp-1 conf 78 | Scp-1 MG ctr inactive | Scp-1 Tm shift inactive
COc1ccc(-c2ccc3c(c2)S(=O)(=O)c2cccc(C(=O)NCc4ccccc4Cl)c2C3=O)cc1OC	none
CCN(CC)S(=O)(=O)c1ccc(NC(=O)CO/N=C(\N)c2ccccc2)cc1	none
CC[N+](C)(CC)CC(=O)OCC1C(C)C=C(C)CC1C (stereo not drawn)	Scp1 inh 55.5 | Scp-1 conf inactive | Scp-1 MG ctr inactive
CCOC(=O)c1cn(-c2ccc(F)c(F)c2F)c2c(F)c(F)c(F)cc2c1=O	none
O=C(O)c1cccc(NC(=O)c2cn(-c3ccccc3)nc2-c2cc3ccccc3o2)c1	Scp1 inh 58.1, LMPTP block 56.4 | Scp-1 conf 80.1 | Scp-1 MG ctr inactive | Scp-1 Tm shift inactive
O=C(CSc1n[nH]c(=O)n1Cc1ccco1)Nc1ccccc1Cl	none
Cc1ccnc(NS(=O)(=O)c2ccc(NC(=O)c3ccc4c(c3)OCCO4)cc2)n1	none
O=C1NC(=Nc2ccccc2)S/C1=C\c1cccnc1	Scp1 inh 67 | Scp-1 conf inactive | Scp-1 MG ctr inactive
COc1ccccc1-c1nn2c(-c3ccco3)nnc2s1	Scp1 inh 51.4 | Scp-1 conf 59.9 | Scp-1 MG ctr inactive | Scp-1 Tm shift inactive
CC(C)(C)C(=O)O/N=C(\N)COc1cccc(Cl)c1	Scp1 inh 79 | Scp-1 conf inactive | Scp-1 MG ctr inactive
CC(C)c1cc(Cn2c3ccccc3c(=O)n2C(C)Cn2cc(-c3ccc(C(C)(C)C)cc3)nn2)on1 (stereo not drawn)	none (no result: Scp1 inh, STEP inh, DNMT1 block)
O=C(O)/C(=C\c1ccc(Cl)c([N+](=O)[O-])c1)c1ccc(S(=O)(=O)N2CCCCC2)s1	none
Cc1cc(C(=O)O)cc(S(=O)(=O)NNC(=O)c2cccs2)c1C	Scp1 inh 53.3 | Scp-1 conf inactive | Scp-1 MG ctr inactive
CCOC(=O)N1CCN(C(=O)C2CC(c3ccccc3OC)=NO2)CC1 (stereo not drawn)	none
O=C(O)CCCC(=O)Nc1ccc(Cl)cc1	none
CC(=O)Nc1ccc(NC(=O)CSc2nc(N)c(NC(=O)c3ccccc3F)c(=O)[nH]2)cc1	Scp1 inh 53 | Scp-1 conf 49 | Scp-1 MG ctr inactive | Scp-1 Tm shift inactive
O=S(=O)(Nc1ccc(Cl)cn1)c1ccc2c(c1)OCCO2	none

Compound activity deposited in PubChem BioAssay by Sanford-Burnham Center for Chemical Genomics.
